Measurements published in ChEMBL document CHEMBL1926675, “Thio- and aminocaffeine analogues as inhibitors of human monoamine oxidase” (Bioorg Med Chem, 2011).

How the values were obtained:
[1] = species: Homo sapiens; test: Selectivity ratio, ratio of IC50 for human recombinant MAOA to IC50 for human recombinant MAOB
In short: (§1)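 Enzyme: insect-cell microsomal recombinant human MAO-A or -B (0.0075 mg/mL) in 100 mM potassium phosphate, pH 7.4, isotonic with KCl. Kynuramine 45 µM (MAO-A) or 30 µM (MAO-B), inhibitor 0–100 µM, 37 °C, 20 min. Reaction stopped with 2 N NaOH. 4-Hydroxyquinoline fluorescence read at ex 310/em 400 nm against a calibration curve. IC50 taken from one-site fits of six concentrations, in triplicate. Selectivity = IC50(MAO-A)/IC50(MAO-B).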

[2] = target: T1, Amine oxidase [flavin-containing] B (Homo sapiens, UniProt P27338); test: Inhibition of human recombinant MAOB using kynuramine as substrate by fluorescence assay; in short: as §1
T1 sequence (P27338 whole entry): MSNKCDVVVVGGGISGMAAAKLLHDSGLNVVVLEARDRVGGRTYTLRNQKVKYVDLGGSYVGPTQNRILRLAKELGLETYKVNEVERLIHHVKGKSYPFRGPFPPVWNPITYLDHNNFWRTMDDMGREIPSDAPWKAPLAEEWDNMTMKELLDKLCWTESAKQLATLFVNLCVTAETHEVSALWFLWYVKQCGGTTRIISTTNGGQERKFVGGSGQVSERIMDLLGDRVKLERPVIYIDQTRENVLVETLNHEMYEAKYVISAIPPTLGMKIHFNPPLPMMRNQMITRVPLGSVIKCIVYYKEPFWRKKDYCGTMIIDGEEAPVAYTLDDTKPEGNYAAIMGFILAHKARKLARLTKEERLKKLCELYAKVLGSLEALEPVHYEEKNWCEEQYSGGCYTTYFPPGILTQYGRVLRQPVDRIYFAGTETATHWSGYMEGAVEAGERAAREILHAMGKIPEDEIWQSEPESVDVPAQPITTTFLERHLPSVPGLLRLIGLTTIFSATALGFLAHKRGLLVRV

[3] = target: T2, Amine oxidase [flavin-containing] A (Homo sapiens, UniProt P21397); test: Inhibition of human recombinant MAOA using kynuramine as substrate by fluorescence assay; in short: as §1
T2 sequence (P21397 whole entry): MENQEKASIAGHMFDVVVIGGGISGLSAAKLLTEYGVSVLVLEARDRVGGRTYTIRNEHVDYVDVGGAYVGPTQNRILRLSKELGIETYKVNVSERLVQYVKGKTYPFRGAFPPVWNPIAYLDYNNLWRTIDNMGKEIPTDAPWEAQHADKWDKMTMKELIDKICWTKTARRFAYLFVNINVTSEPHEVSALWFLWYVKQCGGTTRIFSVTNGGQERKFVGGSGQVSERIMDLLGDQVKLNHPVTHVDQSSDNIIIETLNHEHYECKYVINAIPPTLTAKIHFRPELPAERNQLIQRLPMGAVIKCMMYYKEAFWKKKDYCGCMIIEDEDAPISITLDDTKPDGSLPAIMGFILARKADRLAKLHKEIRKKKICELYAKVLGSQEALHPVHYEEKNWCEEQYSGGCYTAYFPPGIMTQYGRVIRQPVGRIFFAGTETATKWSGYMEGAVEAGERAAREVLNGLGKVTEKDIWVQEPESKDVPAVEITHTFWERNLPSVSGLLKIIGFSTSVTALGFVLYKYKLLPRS

[4] = target: T1, Amine oxidase [flavin-containing] B; test: Inhibition of human recombinant MAOB at 100 uM using kynuramine as substrate by fluorescence assay; in short: as §1
[5] = target: T2, Amine oxidase [flavin-containing] A; test: Inhibition of human recombinant MAOA at 100 uM using kynuramine as substrate by fluorescence assay; in short: as §1
[6] = target: T1, Amine oxidase [flavin-containing] B; test: Reversible Inhibition of human recombinant MAOB using kynuramine as substrate at 2 times IC50 up to 60 mins; details: 1 h
In short: (§2)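 Recombinant human MAO-A or -B (0.015–0.03 mg/mL) was preheated at 37 °C for 60 min in total and preincubated with inhibitor at about 2× its IC50 for 0, 15, 30 or 60 min in pH 7.4 potassium phosphate. Mixtures were diluted 2-fold with kynuramine (45 µM MAO-A, 30 µM MAO-B) and incubated 15 min at 37 °C. Residual 4-hydroxyquinoline formation was read by fluorescence.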

[7] = target: T1, Amine oxidase [flavin-containing] B; test: Time dependent inhibition of human recombinant MAOB using kynuramine as substrate at 5.94 uM by fluorescence assay; in short: as §2
[8] = target: T1, Amine oxidase [flavin-containing] B; test: Inhibition of human recombinant MAOB using kynuramine as substrate at 5.94 uM after 60 mins by fluorescence assay; details: 1 h; in short: as §2
[9] = target: T2, Amine oxidase [flavin-containing] A; test: Inhibition of human recombinant MAOA using kynuramine as substrate at 11.56 uM after 60 mins by fluorescence assay; details: 1 h; in short: as §2
[10] = target: T2, Amine oxidase [flavin-containing] A; test: Reversible Inhibition of human recombinant MAOA using kynuramine as substrate at 2 times IC50 up to 60 mins; details: 1 h; in short: as §2
[11] = target: T2, Amine oxidase [flavin-containing] A; test: Time dependent inhibition of human recombinant MAOA using kynuramine as substrate at 11.56 uM by fluorescence assay; in short: as §2
[12] = target: T2, Amine oxidase [flavin-containing] A; test: Competitive inhibition of human recombinant MAOA using kynuramine as substrate at 1.31 to 5.22 uM by Lineweaver burk plot analysis
In short: (§3)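 Insect-cell microsomal recombinant human MAO-A or -B, 0.015 mg/mL, in potassium phosphate buffer (100 mM, pH 7.4, isotonic with KCl). Initial rates were measured with four kynuramine concentrations (15–90 µM), without inhibitor and with three inhibitor levels (MAO-A 1.31–5.22 µM; MAO-B 0.04–0.16 µM). Lineweaver–Burk plots were fitted by linear regression.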

[13] = target: T1, Amine oxidase [flavin-containing] B; test: Time dependent inhibition of human recombinant MAOB using kynuramine as substrate at 0.32 uM by fluorescence assay; in short: as §2
[14] = target: T1, Amine oxidase [flavin-containing] B; test: Competitive inhibition of human recombinant MAOB using kynuramine as substrate at 0.04 to 0.16 uM by Lineweaver burk plot analysis; in short: as §3
[15] = target: T2, Amine oxidase [flavin-containing] A; test: Time dependent inhibition of human recombinant MAOA using kynuramine as substrate at 5.22 uM by fluorescence assay; in short: as §2
[16] = target: T1, Amine oxidase [flavin-containing] B; test: Inhibition of human recombinant MAOB using kynuramine as substrate at 0.32 uM after 60 mins by fluorescence assay; details: 1 h; in short: as §2
[17] = target: T2, Amine oxidase [flavin-containing] A; test: Inhibition of human recombinant MAOA using kynuramine as substrate at 5.22 uM after 60 mins by fluorescence assay; details: 1 h; in short: as §2

Compound	Ratio IC50 [1]	IC50 [2] [µM]	IC50 [3] [µM]	further results
Cn1c(=O)c2c(nc(Nc3ccccc3)n2C)n(C)c1=O	–	–	–	IC50 [4]: Not Active; IC50 [5]: Not Active
Cn1c(=O)c2c(nc(NC3CCCC3)n2C)n(C)c1=O	–	–	–	IC50 [4]: Not Active; IC50 [5]: Not Active
Cn1c(=O)c2c(nc(NCc3ccccc3)n2C)n(C)c1=O	–	–	–	IC50 [4]: Not Active; IC50 [5]: Not Active
CN(CCCCc1ccccc1)c1nc2c(c(=O)n(C)c(=O)n2C)n1C	12.7	2.97	37.7	inhibition (INH) [6]: Active; TDI [7]: Not Active; inhibition (INH) [8]: Not Active
Cn1c(=O)c2c(nc(NCCc3ccccc3)n2C)n(C)c1=O	2.6	17.6	45.2	–
Cn1c(=O)c2c(nc(NCCc3cccc(Cl)c3)n2C)n(C)c1=O	0.2	24.4	5.78	inhibition (INH) [9]: Not Active; inhibition (INH) [10]: Active; TDI [11]: Not Active
CN(CCc1ccccc1)c1nc2c(c(=O)n(C)c(=O)n2C)n1C	6.4	16.8	107	–
COc1ccc(CSc2nc3c(c(=O)n(C)c(=O)n3C)n2C)cc1	–	–	–	IC50 [4]: Not Active; IC50 [5]: Not Active
Cn1c(=O)c2c(nc(NCCCCc3ccccc3)n2C)n(C)c1=O	3.2	9.6	30.9	–
Cn1c(=O)c2c(nc(SC3CCCCC3)n2C)n(C)c1=O	1.9	13.1	24.4	–
Cn1c(=O)c2c(nc(NCCCc3ccccc3)n2C)n(C)c1=O	–	–	–	IC50 [4]: Not Active; IC50 [5]: Not Active
Cn1c(=O)c2c(nc(SC3CCCC3)n2C)n(C)c1=O	0.4	20.9	9.4	–
CC(C)CCSc1nc2c(c(=O)n(C)c(=O)n2C)n1C	5.8	2.62	15.2	–
Cn1c(=O)c2c(nc(NCCc3ccccn3)n2C)n(C)c1=O	–	19.4	–	IC50 [5]: Not Active

More lines, main results first:

Ratio IC50 [1]	IC50 [2] [µM]	IC50 [3] [µM]	Compound	further results
14.4	0.192	2.77	Cn1c(=O)c2c(nc(SCc3ccc(Cl)cc3)n2C)n(C)c1=O	–
4.4	1.86	8.22	Cn1c(=O)c2c(nc(SCc3ccccc3)n2C)n(C)c1=O	–
1.7	33.2	56.4	Cn1c(=O)c2c(nc(Sc3ccccc3)n2C)n(C)c1=O	–
15.7	0.167	2.62	Cn1c(=O)c2c(nc(SCc3ccc(Br)cc3)n2C)n(C)c1=O	inhibition (INH) [10]: Active; inhibition (INH) [6]: Active; inhibition (INH) [12]: Active; TDI [13]: Not Active; inhibition (INH) [14]: Active; TDI [15]: Not Active; inhibition (INH) [16]: Not Active; inhibition (INH) [17]: Not Active
1	3.6	3.6	Cn1c(=O)c2c(nc(Sc3ccc4ccccc4c3)n2C)n(C)c1=O	–
13.8	0.348	4.8	Cn1c(=O)c2c(nc(SCc3ccc(F)cc3)n2C)n(C)c1=O	–
91.9	0.223	20.5	Cn1c(=O)c2c(nc(SCCc3ccccc3)n2C)n(C)c1=O	–
46.7	0.332	15.5	Cn1c(=O)c2c(nc(SCCOc3ccccc3)n2C)n(C)c1=O	–
